Statin myotox sup = suppressors of statin myotoxicity in C2C12 myotubes, primary screen, cell-based, single point, plate reader; AID 602340, 2012; C2C12 myotubes + simvastatin, ATP luminescence, 48 h; scaled: DMSO 0, geranylgeraniol control 100; 330,000 tested, 0.78% active; rescue of ATP level, % at 7.49 µM;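 active = mean ATP rescue above about 67%, or every replicate alone reaching that limit, limit read from the data, passing the limit was not always enough; inconclusive = no clear call, values can overlap the other calls; inactive = mean under the limit and some replicate under it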;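 also: myotubes were challenged with 10 µM simvastatin during compound exposure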
DENV2 CPE = inhibitors of DENV2 cytopathic effect, primary screen, cell-based, plate reader, single concentration; DENV2-infected cells, cytopathic effect rescue; CPE inhibition, % at 9.99 µM; 350,000 tested, 1.7% active; in the data active = CPE inhibition above about 20%, passing the limit was not always enough; inconclusive = no clear call, values can overlap the other calls; tested in BHK-21 cells
S100A4 MyoIIA = inhibitors of S100A4-myosin IIA peptide binding, primary screen, biochemical, fluorescence polarization, TAMRA-MyoIIA peptide; inhibition, % at 10.7 µM; Protein S100-A4 (Homo sapiens), P26447; 360,000 tested, 0.14% active;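 active = mean inhibition of at least 70% across replicates, with every replicate also reaching that level; inconclusive = mean inhibition reaches 70% but some replicates fall short; inactive = mean inhibition below 70%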
Target sequence (P26447 whole entry, looked up): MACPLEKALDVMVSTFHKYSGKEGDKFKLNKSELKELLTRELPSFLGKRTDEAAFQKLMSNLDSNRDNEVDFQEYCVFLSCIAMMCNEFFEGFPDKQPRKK
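Material: S100A4 monomer (human). Medium: Calcium-containing HEPES buffer, pH 7.2. Probe or stimulus: labelled myosin peptide probe, 5 nM. Compound dosing: one concentration per compound. Timing: polarization read 5 min after assay mix addition, stable 5–60 min. Benchmarks: DMSO as neutral control, TFP as positive control.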
SIRT5 inh = SIRT5 desuccinylase inhibitors, primary screen, biochemical, fluorescence imaging, single point, set 5; AID 652115, 2013; inhibition, % at 15 µM; 330,000 tested, 1.1% active; Purified SirT5, succinyl-peptide AMC, trypsin-coupled fluorescence; NAD-dependent protein deacylase sirtuin-5, mitochondrial (Homo sapiens), Q9NXA8; in the data active = inhibition above about 15%; inconclusive = no clear call, values can overlap the other calls
Target sequence (Q9NXA8 whole entry, looked up): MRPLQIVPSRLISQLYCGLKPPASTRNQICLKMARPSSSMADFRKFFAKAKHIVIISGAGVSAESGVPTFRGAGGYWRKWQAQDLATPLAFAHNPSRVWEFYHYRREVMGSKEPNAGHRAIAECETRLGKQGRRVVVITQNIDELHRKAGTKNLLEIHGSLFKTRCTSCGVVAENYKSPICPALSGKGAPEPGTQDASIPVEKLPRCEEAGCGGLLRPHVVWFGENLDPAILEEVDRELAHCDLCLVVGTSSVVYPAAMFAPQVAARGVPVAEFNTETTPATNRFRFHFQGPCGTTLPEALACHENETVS
PGC1a acetyl inh = inhibitors of PGC1a acetylation signal, primary screen, cell-based, U2OS, AlphaScreen, inhibitor mode | AlphaScreen anti-acetyl-lysine; with virally co-expressed GCN5 acetyltransferase | 350,000 tested, 0.17% active | inhibition, % at 15.6 µM;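 active = every replicate shows inhibition of at least 40%; inconclusive = mean inhibition at least 40% but some replicate below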
Of the large screens only hits and unclear results are named; the others gave an inactive call; ! = a repeat was not active. Sampled rows, rich in hits. Any-hit rate of the full collection: about 2.9%.

O=C(C[C@H]1C[C@H]2c3cc(NC(=O)Nc4ccccc4F)ccc3O[C@H]2[C@@H](CO)O1)NCc1ccc(Oc2ccccc2)cc1	none
C[C@H](CO)N1C[C@H](C)[C@@H](CN(C)C(=O)Nc2ccccc2)Oc2ccc(NC(=O)Cc3cn(C)c4ccccc34)cc2C1=O	none
CC(C)(C)OC(=O)NCc1ccc(CNC(=O)c2nc[nH]c2C(=O)NCc2ccc(CNC(=O)OC(C)(C)C)cc2)cc1	SIRT5 inh 16.0
CCOC(=O)N1CCN(C(=O)Cc2ccsc2)CC1	Statin myotox sup 110 (no result: DENV2 CPE, S100A4 MyoIIA, SIRT5 inh)
COCCNC(=O)c1onc(CSc2cccc(OC)c2)c1C(=O)NCCOC	SIRT5 inh 22
CCNC(=O)[C@@H]1[C@@H](CO)[C@@H]2Cn3c(ccc(-c4ccc(F)cc4)c3=O)[C@H]1N2C(=O)c1ccccn1	DENV2 CPE inconclusive (no result: PGC1a acetyl inh)
CCOC(=O)CC[C@H](NC(=O)Cn1cnc2c(OCc3ccccc3)ncnc21)C(=O)OCC	DENV2 CPE 26.5
Cc1nnsc1NC(=O)OCc1ccc(C(F)(F)F)cc1	Statin myotox sup 105.5 (no result: DENV2 CPE, S100A4 MyoIIA, SIRT5 inh)
Cc1ccc(Cn2c(C(C)Nc3nc(-c4ccc(Cl)c([N+](=O)[O-])c4)cs3)nc3cc(C(F)(F)F)ccc32)cc1 (centres undefined)	none (no result: SIRT5 inh, PGC1a acetyl inh)
C[C@@H]1CCCCO[C@@H](CN(C)C(=O)c2ccccc2)[C@@H](C)CN([C@@H](C)CO)C(=O)c2cc(NS(=O)(=O)c3ccc(F)cc3)ccc2O1	DENV2 CPE 121 (no result: Statin myotox sup)
C[C@@H]1CN([C@H](C)CO)S(=O)(=O)c2ccc(C#C[C@@H](C)O)cc2O[C@H]1CN(C)Cc1ccccc1	none
CCOc1cc(/C=C2/SC(=S)NC2=O)ccc1OC(=O)c1ccco1	none
COc1ccc(C#Cc2cnc3c(c2)C(=O)N([C@@H](C)CO)C[C@H](C)[C@H](CN(C)C)O3)cc1	none
O=C(c1ccccc1)N1CC(=O)N2[C@H](CO)[C@H](c3ccc(C4=CCCC4)cc3)[C@@H]2C1	none (no result: Statin myotox sup)
C/C=C/c1ccc2c(c1)O[C@H](CN(C)CC1CCCC1)[C@@H](C)CN([C@H](C)CO)S2(=O)=O	SIRT5 inh 15.2
O=C(C[C@@H]1C[C@H]2c3cc(NC(=O)c4ccc5c(c4)OCO5)ccc3O[C@H]2[C@H](CO)O1)NCc1cccc(F)c1	none
C[C@H]1CN([C@@H](C)CO)C(=O)c2cc(/C=C/c3ccccc3)cnc2O[C@@H]1CN(C)C	none
Cc1noc(C)c1S(=O)(=O)Nc1ccc2c(c1)C(=O)N([C@H](C)CO)C[C@H](C)[C@H](CN(C)C(=O)Nc1ccc(F)cc1)OCCCC[C@H](C)O2	none (no result: Statin myotox sup)
CC(C)CC(=O)NC1(C(F)(F)F)C(=O)N(Cc2ccccc2)C2=C1C(=O)CC(C)(C)C2 (centres undefined)	none (no result: DENV2 CPE, S100A4 MyoIIA, SIRT5 inh)
CO[C@@H]1CN(C)C(=O)c2cc(NC(=O)Nc3cc(Cl)cc(Cl)c3)ccc2OC[C@@H](C)NC[C@@H]1C	none (no result: DENV2 CPE, S100A4 MyoIIA, SIRT5 inh)
O=C(Cc1ccncc1)Nc1ccc2c(c1)[C@@H]1C[C@H](CC(=O)N3CCOCC3)O[C@@H](CO)[C@@H]1O2	none (no result: S100A4 MyoIIA, SIRT5 inh)
COC(=O)[C@]12CCCCC=C1N(Cc1cccc3ccccc13)C(=O)[C@H](CC(=O)NCC13CC4CC(CC(C4)C1)C3)C2	DENV2 CPE 47 (no result: Statin myotox sup, PGC1a acetyl inh)
COc1ccc(S(=O)(=O)NCCC(=O)NCc2ccccc2)cc1	Statin myotox sup 126 (no result: DENV2 CPE, S100A4 MyoIIA, SIRT5 inh)
Fc1ccccc1Cc1noc(CN2CCCC(CN3CCOCC3)C2)n1 (centres undefined)	SIRT5 inh 21.7 (no result: PGC1a acetyl inh)
C[C@@H]1CN([C@H](C)CO)S(=O)(=O)c2ccc(C#CC3CCCC3)cc2O[C@H]1CN(C)Cc1cncnc1	none (no result: DENV2 CPE, S100A4 MyoIIA, SIRT5 inh)
Cc1cc(N2CCN(C)CC2)ccc1NC(=O)c1c2c(nc3ccccc13)CCN(Cc1ccccc1)C2	PGC1a acetyl inh 69 (no result: Statin myotox sup, DENV2 CPE, S100A4 MyoIIA, SIRT5 inh)
O=C(/C=C/c1ccc(Cl)cc1)NC(=S)Nc1ccccc1C(=O)O	DENV2 CPE 23.4 (no result: Statin myotox sup)
COCCn1c(N2CCN(c3ccc(OC)cc3)CC2)nc2c1c(=O)[nH]c(=O)n2C	none (no result: DENV2 CPE, S100A4 MyoIIA, SIRT5 inh)
COc1ccc(C2(CNC(=O)CCC(=O)O)CCCC2)cc1	Statin myotox sup 86 (no result: DENV2 CPE, S100A4 MyoIIA, SIRT5 inh)
C[C@H](CO)N1C[C@H](C)[C@H](CN(C)C(=O)C2CCOCC2)Oc2cc(C3=CCCCC3)ccc2S1(=O)=O	DENV2 CPE inconclusive
C[C@@H]1CN([C@@H](C)CO)C(=O)c2cc(NC(=O)Nc3ccc(C(F)(F)F)cc3)ccc2O[C@@H]1CN(C)Cc1ccc2c(c1)OCO2	none
COCC(=O)N1CC[C@@H]2[C@@H](CO)Nc3ccc(-c4cccc(C(=O)N(C)C)c4)cc3[C@@H]21	none (no result: DENV2 CPE, S100A4 MyoIIA, SIRT5 inh)
COc1ccc(CN(CCCN2CCOCC2)S(=O)(=O)N(C)C)cc1OC	none (no result: DENV2 CPE, S100A4 MyoIIA, SIRT5 inh)
COc1cccc(NC(=O)CN(C)C(=O)CSc2nc3ccccc3s2)c1	none (no result: Statin myotox sup, DENV2 CPE, PGC1a acetyl inh)
O=S(=O)(O)c1cccc2c(N=Nc3ccc(O)c4ncccc34)cccc12	SIRT5 inh 34 (no result: DENV2 CPE)
C[C@@H]1CN([C@H](C)CO)S(=O)(=O)c2ccc(C3=CCCCC3)cc2O[C@H]1CN(C)C(=O)Cc1ccncc1	SIRT5 inh 17.2
COCCNC(=O)C[C@@H]1C=C[C@@H](NC(=O)NC2CCCC2)[C@H](CO)O1	none
CCOC(=O)N1CCN(C(=O)CSCC(=O)Nc2nc(-c3ccc4c(c3)OCO4)cs2)CC1	Statin myotox sup 122.0 (no result: DENV2 CPE, S100A4 MyoIIA, SIRT5 inh)
CCc1cnc(N2[C@@H](C#N)[C@@H](c3ccccc3)[C@@H]2CO)s1	DENV2 CPE 49.5
C[C@H](CO)N1C[C@H](C)[C@@H](CN(C)CC2CCCCC2)Oc2ccc(NC(=O)Cn3cnnn3)cc2C1=O	DENV2 CPE inconclusive, SIRT5 inh 15.3!
CCCC(=O)Nc1ccc2c(c1)C(=O)N(C)C[C@H](OC)[C@@H](C)CN(Cc1ccc(-c3ccccn3)cc1)[C@H](C)CO2	DENV2 CPE 36 (no result: SIRT5 inh)
O=C(C[C@H]1CC[C@@H]2[C@H](COC[C@H](O)CN2CC2CCCCC2)O1)NCC1CC1	DENV2 CPE 29.5
CC(=O)C[C@@H](O)CC(=O)[C@@H]1OC(=O)CCCCCCCCc2ccccc21	Statin myotox sup 125
CC(=O)Nc1ccc2c(c1)C(=O)N(c1ccc(C)cc1)C2=O	Statin myotox sup 77 (no result: DENV2 CPE, S100A4 MyoIIA, SIRT5 inh)
CCNC(=O)C[C@@H]1CC[C@H]2[C@@H](COc3ccc(NC(=O)Cc4ccccc4)cc3C(=O)N2C)O1	DENV2 CPE inconclusive
CCOc1cnn(-c2cc(Oc3ccc(C)cc3)ncn2)c(=O)c1Cl	none (no result: Statin myotox sup, DENV2 CPE, S100A4 MyoIIA, SIRT5 inh)
COc1ccc(NC(=S)N2CCC(C(=O)c3ccc(F)cc3)CC2)cc1	DENV2 CPE 37 (no result: PGC1a acetyl inh)
COc1ccc(C(=O)CCC(=O)NCc2cc(OC)cc(OC)c2)cc1	DENV2 CPE 35
COc1ccc2c3c([nH]c2c1)[C@H](CO)N(Cc1ccncc1)CC31CN(Cc2ccc(-c3ccccn3)cc2)C1	none (no result: Statin myotox sup)

Assay outcomes deposited in PubChem by Broad Institute.
